Data on 15 molecules can be found in article PMC8923061 (ACS Pharmacology & Translational Science, 2022).

Where a name gives a salt, the structure may show the parent alone. Read-outs that look alike come from different tables or passages of the source.

Assay [1] addresses LPA1 receptor (Cricetulus griseus, UniProt G3HUC7). The format is cell-based, Chinese hamster. The note with it: CHOK1/Gα15/GCaMP6s-CAAX.
The target of assay [2] is CaV3.3 (Homo sapiens, UniProt Q9P0X4). The experiment in a line: cell-based. Type of assay: cell-based. The note with it: for potentiator activity at CaV3.3: GCaMP6s-CAAX FLIPR, CRC, EC10 KCl.
Sequence of CaV3.3 (Q9P0X4 whole entry): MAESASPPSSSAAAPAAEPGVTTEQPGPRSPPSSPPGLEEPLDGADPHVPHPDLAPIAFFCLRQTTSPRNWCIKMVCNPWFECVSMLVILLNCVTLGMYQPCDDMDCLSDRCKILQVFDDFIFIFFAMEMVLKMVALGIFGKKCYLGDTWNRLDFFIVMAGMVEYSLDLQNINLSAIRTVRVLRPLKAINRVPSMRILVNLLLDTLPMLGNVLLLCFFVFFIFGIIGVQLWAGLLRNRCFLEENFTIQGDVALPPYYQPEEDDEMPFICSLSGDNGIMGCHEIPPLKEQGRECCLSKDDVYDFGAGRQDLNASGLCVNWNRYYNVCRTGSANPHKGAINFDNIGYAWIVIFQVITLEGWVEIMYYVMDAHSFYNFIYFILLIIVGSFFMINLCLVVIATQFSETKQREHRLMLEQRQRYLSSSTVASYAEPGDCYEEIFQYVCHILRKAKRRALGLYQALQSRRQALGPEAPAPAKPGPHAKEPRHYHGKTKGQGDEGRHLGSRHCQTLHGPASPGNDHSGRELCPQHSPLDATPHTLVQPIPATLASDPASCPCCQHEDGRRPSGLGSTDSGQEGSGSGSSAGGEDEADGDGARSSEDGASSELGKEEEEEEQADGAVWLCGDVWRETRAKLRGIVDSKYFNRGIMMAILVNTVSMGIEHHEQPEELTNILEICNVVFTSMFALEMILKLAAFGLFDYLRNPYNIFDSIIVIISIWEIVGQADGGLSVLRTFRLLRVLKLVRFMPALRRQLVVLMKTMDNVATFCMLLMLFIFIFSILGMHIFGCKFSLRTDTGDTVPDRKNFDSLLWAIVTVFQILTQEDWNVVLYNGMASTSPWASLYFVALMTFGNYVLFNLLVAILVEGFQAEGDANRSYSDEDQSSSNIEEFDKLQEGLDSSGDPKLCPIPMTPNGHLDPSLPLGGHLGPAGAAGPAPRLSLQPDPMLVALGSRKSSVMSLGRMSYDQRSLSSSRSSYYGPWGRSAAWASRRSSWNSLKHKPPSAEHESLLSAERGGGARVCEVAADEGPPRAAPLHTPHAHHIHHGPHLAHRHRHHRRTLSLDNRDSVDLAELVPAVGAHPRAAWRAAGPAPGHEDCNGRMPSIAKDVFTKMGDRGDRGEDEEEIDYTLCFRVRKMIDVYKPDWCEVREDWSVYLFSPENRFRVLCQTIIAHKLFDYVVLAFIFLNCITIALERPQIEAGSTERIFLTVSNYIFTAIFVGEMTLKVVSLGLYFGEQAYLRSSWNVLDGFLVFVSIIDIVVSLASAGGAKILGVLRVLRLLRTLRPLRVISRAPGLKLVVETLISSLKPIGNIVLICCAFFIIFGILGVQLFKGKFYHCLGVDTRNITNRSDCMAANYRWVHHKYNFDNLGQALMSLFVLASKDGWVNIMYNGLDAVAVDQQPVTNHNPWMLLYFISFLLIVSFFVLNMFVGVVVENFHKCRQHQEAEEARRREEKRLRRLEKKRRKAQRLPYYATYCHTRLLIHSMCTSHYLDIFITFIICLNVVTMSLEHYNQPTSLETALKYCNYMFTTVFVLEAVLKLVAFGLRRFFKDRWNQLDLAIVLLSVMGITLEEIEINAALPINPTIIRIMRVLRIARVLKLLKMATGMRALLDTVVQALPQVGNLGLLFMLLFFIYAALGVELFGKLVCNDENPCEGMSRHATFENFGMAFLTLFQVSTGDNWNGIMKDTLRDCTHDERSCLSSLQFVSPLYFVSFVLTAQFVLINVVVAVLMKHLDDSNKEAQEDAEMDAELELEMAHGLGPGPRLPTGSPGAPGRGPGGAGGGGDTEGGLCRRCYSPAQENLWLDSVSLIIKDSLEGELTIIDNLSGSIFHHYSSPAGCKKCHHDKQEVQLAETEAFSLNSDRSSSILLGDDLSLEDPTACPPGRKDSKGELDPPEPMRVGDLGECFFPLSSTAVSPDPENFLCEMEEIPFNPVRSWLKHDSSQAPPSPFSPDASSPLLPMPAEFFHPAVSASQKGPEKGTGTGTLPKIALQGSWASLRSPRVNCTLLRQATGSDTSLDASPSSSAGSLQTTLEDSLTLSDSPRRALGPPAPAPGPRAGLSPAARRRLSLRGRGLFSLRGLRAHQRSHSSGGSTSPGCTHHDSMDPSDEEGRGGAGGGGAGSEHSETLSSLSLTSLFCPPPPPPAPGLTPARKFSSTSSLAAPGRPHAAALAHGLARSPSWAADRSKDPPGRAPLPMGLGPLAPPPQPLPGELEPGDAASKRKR
Assay [3] concerns the target CaV3.1 (Homo sapiens, UniProt O43497). Type of assay: cell-based. As to conditions: GCaMP6s-CAAX FLIPR, CRC, low CaCl2. Put shortly:
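HEK293 cells co-expressing CaV3.1, Kir2.3 and GCaMP6s-CAAX in DMEM/F-12 GlutaMAX + 10% FBS + 1.25 μg/mL puromycin. Induced with 1 μg/mL doxycycline, seeded at 16k/well on poly-D-lysine and grown 2 days at 37 °C. Equilibrated ~60 min at room temperature in the dark in buffer (133 mM NaCl, 10 HEPES, 10 glucose, 4 KCl, 1 CaCl2, pH 7.3). Stimulated with 1.5 mM (low) or 5.0 mM (high) CaCl2 on FLIPR Tetra at room temperature; peak over baseline used.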

Assay [4] addresses CaV3.2 (Homo sapiens, UniProt O95180). Type of assay: cell-based. The note with it: GCaMP6s-CAAX FLIPR, CRC, EC10 KCl. Put shortly: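 Inducible HEK293 CaV3.2/Kir2.3/GCaMP6s-CAAX cells, with no antibiotics in assay plates. Doxycycline (1 μg/mL) induction, 16k/well, 2 days at 37 °C, then ~60 min at room temperature in buffer of 133 mM NaCl, 10 HEPES, 10 glucose, 4 KCl, 1 CaCl2, pH 7.3. […] Peak response over baseline after each addition.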

For assay [5], the target named is C3a receptor (Cricetulus griseus, UniProt A0A061I1T5). The format is cell-based, Chinese hamster. As to conditions: read-out: EC50, increase in fluorescence (C3a receptor); CHOK1/Gα15/GCaMP6s-CAAX. In short, it runs like this: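 CHOK1-Gα15 cells stably expressing GCaMP6s-CAAX, kept in F-12K + 10% FBS with hygromycin (100 μg/mL) and G-418 (700 μg/mL). Seeded at 16k/well and grown 2 days at 37 °C. Buffer was HBSS + 20 mM HEPES + 0.1% fatty-acid-free BSA, pH 7.3; 30 min at 37 °C in the dark. FLIPR Tetra at 37 °C: ex 470-495/em 515-575 nm, 1 Hz, two additions. Agonist was hC3a; antagonist mode used 20 nM hC3a. Peak over baseline, scaled from buffer (0%) to saturating agonist (100%). Four replicates, two experiments.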

Sequence of LPA1 receptor (G3HUC7 1-364): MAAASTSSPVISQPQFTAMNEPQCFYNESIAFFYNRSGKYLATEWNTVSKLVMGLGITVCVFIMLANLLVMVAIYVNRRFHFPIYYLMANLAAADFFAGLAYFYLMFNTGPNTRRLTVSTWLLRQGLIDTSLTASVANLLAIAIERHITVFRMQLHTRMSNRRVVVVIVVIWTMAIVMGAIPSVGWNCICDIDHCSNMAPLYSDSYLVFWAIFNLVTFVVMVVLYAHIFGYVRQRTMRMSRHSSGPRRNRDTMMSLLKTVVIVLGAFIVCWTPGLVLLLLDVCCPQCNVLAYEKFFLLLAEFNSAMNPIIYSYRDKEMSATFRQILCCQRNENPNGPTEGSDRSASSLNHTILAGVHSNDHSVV
Sequence of CaV3.1 (O43497 whole entry): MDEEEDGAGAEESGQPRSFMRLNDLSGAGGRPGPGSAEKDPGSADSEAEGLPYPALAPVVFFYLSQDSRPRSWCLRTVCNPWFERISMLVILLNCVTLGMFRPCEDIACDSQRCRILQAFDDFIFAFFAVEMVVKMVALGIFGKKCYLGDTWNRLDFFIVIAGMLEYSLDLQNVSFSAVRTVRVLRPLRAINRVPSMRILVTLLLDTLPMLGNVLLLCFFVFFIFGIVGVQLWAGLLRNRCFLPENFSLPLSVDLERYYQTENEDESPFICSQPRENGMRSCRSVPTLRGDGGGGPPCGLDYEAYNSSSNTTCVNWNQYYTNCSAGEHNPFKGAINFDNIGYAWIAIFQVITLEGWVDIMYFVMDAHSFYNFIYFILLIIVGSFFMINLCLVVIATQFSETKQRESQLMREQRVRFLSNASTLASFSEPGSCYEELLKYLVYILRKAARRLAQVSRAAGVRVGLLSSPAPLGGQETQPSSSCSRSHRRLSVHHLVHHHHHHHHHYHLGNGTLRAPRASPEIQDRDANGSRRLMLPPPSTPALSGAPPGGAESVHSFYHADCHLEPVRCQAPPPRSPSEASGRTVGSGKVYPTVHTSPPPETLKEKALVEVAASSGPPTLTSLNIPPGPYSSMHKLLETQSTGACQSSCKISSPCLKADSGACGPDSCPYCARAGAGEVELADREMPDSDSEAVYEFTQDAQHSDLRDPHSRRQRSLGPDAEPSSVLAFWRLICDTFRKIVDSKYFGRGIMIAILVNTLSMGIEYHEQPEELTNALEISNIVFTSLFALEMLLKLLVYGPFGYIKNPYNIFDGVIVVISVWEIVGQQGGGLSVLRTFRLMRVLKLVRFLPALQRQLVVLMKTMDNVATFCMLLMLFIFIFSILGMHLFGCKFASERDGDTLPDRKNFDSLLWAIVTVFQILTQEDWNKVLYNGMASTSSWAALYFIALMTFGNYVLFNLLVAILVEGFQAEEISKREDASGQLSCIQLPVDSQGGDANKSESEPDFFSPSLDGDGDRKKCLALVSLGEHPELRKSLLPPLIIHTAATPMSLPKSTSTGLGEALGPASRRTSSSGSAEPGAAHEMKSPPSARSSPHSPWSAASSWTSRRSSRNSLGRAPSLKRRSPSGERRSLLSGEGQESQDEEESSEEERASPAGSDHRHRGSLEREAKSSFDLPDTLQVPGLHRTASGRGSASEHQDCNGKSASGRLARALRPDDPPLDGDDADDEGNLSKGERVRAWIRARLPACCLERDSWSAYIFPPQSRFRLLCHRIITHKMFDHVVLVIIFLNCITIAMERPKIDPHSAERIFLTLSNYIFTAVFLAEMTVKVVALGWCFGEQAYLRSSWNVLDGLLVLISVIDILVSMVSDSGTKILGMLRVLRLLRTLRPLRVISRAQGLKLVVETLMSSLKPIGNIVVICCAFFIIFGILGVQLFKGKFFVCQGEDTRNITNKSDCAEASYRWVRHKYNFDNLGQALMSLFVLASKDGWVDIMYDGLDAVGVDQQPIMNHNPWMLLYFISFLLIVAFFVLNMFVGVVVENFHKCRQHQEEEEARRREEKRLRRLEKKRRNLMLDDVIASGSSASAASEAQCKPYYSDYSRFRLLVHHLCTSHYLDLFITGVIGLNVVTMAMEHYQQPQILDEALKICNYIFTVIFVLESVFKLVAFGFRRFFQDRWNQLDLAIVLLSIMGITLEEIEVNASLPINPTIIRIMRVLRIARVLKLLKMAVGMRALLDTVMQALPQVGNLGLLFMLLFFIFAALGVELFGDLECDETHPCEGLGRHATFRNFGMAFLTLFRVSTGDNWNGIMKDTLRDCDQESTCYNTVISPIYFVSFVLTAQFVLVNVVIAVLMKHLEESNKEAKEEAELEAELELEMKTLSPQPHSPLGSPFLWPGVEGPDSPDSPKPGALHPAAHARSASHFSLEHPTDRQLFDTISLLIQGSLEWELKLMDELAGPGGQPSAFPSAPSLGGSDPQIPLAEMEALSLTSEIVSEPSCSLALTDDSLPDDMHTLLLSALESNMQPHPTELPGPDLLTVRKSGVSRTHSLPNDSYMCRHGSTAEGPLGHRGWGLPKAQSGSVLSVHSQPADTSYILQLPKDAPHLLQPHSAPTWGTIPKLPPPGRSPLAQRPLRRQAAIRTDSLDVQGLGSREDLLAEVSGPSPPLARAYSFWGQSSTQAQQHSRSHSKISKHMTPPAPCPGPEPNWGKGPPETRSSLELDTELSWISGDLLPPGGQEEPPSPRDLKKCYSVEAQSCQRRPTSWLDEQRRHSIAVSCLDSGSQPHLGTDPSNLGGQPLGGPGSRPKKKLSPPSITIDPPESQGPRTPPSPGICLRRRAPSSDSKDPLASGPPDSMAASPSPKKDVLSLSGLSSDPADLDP

A word on the IC50: it is the midpoint of a concentration-inhibition curve. As for `Cc1noc(-c2ccc(-c3ccc(CC(=O)O)cc3)cc2)c1NC(=O)O[C@H](C)c1ccccc1` [AM095], the IC50 in assay [1] (read-out: IC50, block of LPA1-mediated signal, EC80 agonist) amounted to 240 ± 20 nM.

Turning to `CCOC(=O)C1=C(N2CCCCC2)C2(CC1=O)C(=O)N=C1C(C)=CC=CN12` (centres unmarked) [SAK3], in assay [2], the “potentiator activity at CaV3.3” value was “neither SAK3 (Figure 3D) nor ST-101 (Supporting Information Figure S3) displayed potentiator activity”. Also, the “potentiator activity at CaV3.1” value in assay [3] was “neither SAK3 (Figure 3D) nor ST-101 (Supporting Information Figure S3) displayed potentiator activity”. For the same molecule, the “potentiator activity at CaV3.2” value in assay [4] is “neither SAK3 (Figure 3D) nor ST-101 (Supporting Information Figure S3) displayed potentiator activity”.

With `O=C1N=C2C=CC=CN2C12Cc1ccccc1C2` [ST-101], in assay [2], the “potentiator activity at CaV3.3” value is “neither SAK3 (Figure 3D) nor ST-101 (Supporting Information Figure S3) displayed potentiator activity”. Also, in assay [3], the “potentiator activity at CaV3.1” value is reported as “neither SAK3 (Figure 3D) nor ST-101 (Supporting Information Figure S3) displayed potentiator activity”. Moreover, in assay [4], the “potentiator activity at CaV3.2” value is given as “neither SAK3 (Figure 3D) nor ST-101 (Supporting Information Figure S3) displayed potentiator activity”.

Molecule `CC1=C(C(=O)OC(C)C)C(c2cccc([N+](=O)[O-])c2)C(C(=O)OC2CN(C(c3ccccc3)c3ccccc3)C2)=C(N)N1` (centres unmarked) [azelnidipine] displayed an IC50 in assay [2] of 26000 nM.

For `Fc1ccc(C(c2ccc(F)cc2)N2CCN(C/C=C/c3ccccc3)CC2)cc1` [flunarizine dihydrochloride], the IC50 in assay [2] is 1200 nM.

`CCOC(=O)Nc1ccc(NCc2ccc(F)cc2)nc1N` [flupirtine maleate] displayed an IC50 in assay [2] of 3500 nM.

Take `COC(=O)C1=C(C)NC(C)=C(C(=O)OC(C)(C)CN(C)CCC(c2ccccc2)c2ccccc2)C1c1cccc([N+](=O)[O-])c1` (centres unmarked) [lercanidipine hydrochloride]: in assay [2], 410 nM corresponded to half-maximal inhibition (IC50).

Take `CN(C)C(=O)C(CCN1CCC(O)(c2ccc(Cl)cc2)CC1)(c1ccccc1)c1ccccc1` [loperamide hydrochloride]: the IC50 in assay [2] came out at 1300 nM.

As for `CC(C)c1ccc(CC(=O)N[C@H](C)c2ccc(OCC(F)(F)F)cn2)cc1` [mk-8998], the IC50 in assay [2] was 37 nM.

Molecule `COC(=O)C1=C(C)NC(C)=C(C(=O)OCCN(C)Cc2ccccc2)C1c1cccc([N+](=O)[O-])c1` (centres unmarked) [nicardipine hydrochloride] gave an IC50 in assay [2] of 2100 nM.

The molecule `CCOC(=O)C1=C(C)NC(C)=C(C(=O)OC)C1c1cccc([N+](=O)[O-])c1` (centres unmarked) [nitrendipine] gave an IC50 in assay [2] of 18000 nM.

On to `CCOC(=O)Nc1ccc(NCc2ccc(F)cc2)cc1N` [retigabine], for which the IC50 in assay [2] is 9400 nM.

Take `C[C@@H](NC(=O)Cc1ccc(C2CC2)cc1)c1ccc(OCC(F)(F)F)cn1` [tta-a2]: in assay [2], the “effect on KCl-induced CaV3.3-dependent fluorescence signal” value was “blocked”. Moreover, the IC50 in assay [2] (read-out: IC50 against CaV3.3) is 53 nM.

By EC50 is commonly meant the concentration needed to bring the measured effect to its halfway point. human C3a [hC3a]: the EC50 in assay [5] was 4.5 ± 0.5 nM.

In the case of lysoPA18:1, the concentration giving a half-maximal response (EC50) in assay [1] (read-out: EC50, increase in fluorescence (LPA1 receptor agonist)) came to 1010 ± 190 nM.
